Experimental data published in ChEMBL document CHEMBL5661979, “Pharmacological inhibition of BMK1 suppresses tumor growth through promyelocytic leukemia protein” (Cancer Cell, 2010).

Legend:
Assay type in all cases: subcellular
[1] = molecular target: Ribosomal protein S6 kinase alpha-3 (Homo sapiens, UniProt P51812); experiment: Inhibition of RSK2 domain 2 in human HeLa cells lysate pre incubated for 15 mins followed by ATP acyl phosphate probe addition and measured after 10 mins by LC-MS/MS analysis
[2] = molecular target: Cyclin-dependent kinase 9 (Homo sapiens, UniProt P50750); experiment: Inhibition of CDK9 in human HeLa cells lysate at 50 uM pre incubated for 15 mins followed by ATP acyl phosphate probe addition and measured after 10 mins by LC-MS/MS analysis relative to control; conditions: time 25.0 min
Sequence of Cyclin-dependent kinase 9 (P50750 whole entry, the tested form may be a part): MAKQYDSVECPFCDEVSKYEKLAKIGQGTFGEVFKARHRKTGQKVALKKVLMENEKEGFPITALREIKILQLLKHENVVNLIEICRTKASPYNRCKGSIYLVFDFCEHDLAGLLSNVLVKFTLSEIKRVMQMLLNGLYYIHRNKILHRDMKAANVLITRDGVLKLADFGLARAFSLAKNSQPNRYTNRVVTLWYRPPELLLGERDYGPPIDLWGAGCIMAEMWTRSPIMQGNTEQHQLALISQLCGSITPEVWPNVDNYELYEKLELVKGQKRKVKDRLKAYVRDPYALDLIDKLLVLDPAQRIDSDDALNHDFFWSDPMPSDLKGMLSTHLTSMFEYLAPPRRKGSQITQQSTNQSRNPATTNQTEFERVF
In short: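 KiNativ profiling in HeLa lysate (5 mg/mL total protein). Lysate incubated 15 min with inhibitor at 50, 10, 2, 0.8 or 0 μM. ATP or ADP acylphosphate probe then added (5 μM final) and reacted 10 min. Reaction stopped with urea and analysed by targeted MS, using up to four fragment ions per kinase peptide-probe conjugate. % inhibition taken against untreated lysate. Run in duplicate.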

[3] = molecular target: Serine/threonine-protein kinase TAO2 (Homo sapiens, UniProt Q9UL54); experiment: Inhibition of TAO2 in human HeLa cells lysate pre incubated for 15 mins followed by ATP acyl phosphate probe addition and measured after 10 mins by LC-MS/MS analysis
Sequence of Serine/threonine-protein kinase TAO2 (Q9UL54 whole entry): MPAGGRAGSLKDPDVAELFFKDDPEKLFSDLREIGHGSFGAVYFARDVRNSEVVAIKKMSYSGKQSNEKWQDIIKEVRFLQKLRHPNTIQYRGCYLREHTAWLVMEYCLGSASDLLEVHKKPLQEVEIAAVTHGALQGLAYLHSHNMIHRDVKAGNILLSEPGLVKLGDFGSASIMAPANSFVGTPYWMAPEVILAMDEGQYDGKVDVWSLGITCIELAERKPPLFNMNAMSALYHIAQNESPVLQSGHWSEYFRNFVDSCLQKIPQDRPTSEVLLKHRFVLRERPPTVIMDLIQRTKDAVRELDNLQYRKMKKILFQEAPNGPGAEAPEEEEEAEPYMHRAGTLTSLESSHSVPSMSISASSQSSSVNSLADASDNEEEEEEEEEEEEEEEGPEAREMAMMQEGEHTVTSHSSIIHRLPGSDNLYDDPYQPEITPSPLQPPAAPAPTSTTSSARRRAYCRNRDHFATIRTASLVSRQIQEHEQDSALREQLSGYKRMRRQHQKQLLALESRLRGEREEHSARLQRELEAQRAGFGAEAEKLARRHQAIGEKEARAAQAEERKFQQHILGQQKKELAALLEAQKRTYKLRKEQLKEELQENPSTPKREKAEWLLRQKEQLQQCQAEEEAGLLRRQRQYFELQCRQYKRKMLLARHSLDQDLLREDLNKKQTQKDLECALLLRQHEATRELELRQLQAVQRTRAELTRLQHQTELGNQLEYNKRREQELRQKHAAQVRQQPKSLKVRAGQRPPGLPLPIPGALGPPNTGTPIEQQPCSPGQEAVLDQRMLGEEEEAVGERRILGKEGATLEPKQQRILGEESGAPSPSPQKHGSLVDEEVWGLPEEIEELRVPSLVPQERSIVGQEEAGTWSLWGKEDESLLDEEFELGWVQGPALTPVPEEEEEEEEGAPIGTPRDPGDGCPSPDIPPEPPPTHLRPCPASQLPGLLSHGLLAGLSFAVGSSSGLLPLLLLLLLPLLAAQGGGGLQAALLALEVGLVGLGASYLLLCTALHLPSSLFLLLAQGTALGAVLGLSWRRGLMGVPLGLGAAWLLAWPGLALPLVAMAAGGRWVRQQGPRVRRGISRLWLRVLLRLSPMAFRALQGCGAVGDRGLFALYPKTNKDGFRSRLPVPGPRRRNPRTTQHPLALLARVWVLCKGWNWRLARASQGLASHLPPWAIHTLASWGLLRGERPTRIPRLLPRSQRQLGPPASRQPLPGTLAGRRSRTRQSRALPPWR

[4] = molecular target: Mitogen-activated protein kinase kinase kinase 1 (Homo sapiens, UniProt Q13233); experiment: Inhibition of MAP3K1 in human HeLa cells lysate at 2 uM pre incubated for 15 mins followed by ADP acyl phosphate probe addition and measured after 10 mins by LC-MS/MS analysis relative to control; conditions: time 25.0 min
Sequence of Mitogen-activated protein kinase kinase kinase 1 (Q13233 whole entry): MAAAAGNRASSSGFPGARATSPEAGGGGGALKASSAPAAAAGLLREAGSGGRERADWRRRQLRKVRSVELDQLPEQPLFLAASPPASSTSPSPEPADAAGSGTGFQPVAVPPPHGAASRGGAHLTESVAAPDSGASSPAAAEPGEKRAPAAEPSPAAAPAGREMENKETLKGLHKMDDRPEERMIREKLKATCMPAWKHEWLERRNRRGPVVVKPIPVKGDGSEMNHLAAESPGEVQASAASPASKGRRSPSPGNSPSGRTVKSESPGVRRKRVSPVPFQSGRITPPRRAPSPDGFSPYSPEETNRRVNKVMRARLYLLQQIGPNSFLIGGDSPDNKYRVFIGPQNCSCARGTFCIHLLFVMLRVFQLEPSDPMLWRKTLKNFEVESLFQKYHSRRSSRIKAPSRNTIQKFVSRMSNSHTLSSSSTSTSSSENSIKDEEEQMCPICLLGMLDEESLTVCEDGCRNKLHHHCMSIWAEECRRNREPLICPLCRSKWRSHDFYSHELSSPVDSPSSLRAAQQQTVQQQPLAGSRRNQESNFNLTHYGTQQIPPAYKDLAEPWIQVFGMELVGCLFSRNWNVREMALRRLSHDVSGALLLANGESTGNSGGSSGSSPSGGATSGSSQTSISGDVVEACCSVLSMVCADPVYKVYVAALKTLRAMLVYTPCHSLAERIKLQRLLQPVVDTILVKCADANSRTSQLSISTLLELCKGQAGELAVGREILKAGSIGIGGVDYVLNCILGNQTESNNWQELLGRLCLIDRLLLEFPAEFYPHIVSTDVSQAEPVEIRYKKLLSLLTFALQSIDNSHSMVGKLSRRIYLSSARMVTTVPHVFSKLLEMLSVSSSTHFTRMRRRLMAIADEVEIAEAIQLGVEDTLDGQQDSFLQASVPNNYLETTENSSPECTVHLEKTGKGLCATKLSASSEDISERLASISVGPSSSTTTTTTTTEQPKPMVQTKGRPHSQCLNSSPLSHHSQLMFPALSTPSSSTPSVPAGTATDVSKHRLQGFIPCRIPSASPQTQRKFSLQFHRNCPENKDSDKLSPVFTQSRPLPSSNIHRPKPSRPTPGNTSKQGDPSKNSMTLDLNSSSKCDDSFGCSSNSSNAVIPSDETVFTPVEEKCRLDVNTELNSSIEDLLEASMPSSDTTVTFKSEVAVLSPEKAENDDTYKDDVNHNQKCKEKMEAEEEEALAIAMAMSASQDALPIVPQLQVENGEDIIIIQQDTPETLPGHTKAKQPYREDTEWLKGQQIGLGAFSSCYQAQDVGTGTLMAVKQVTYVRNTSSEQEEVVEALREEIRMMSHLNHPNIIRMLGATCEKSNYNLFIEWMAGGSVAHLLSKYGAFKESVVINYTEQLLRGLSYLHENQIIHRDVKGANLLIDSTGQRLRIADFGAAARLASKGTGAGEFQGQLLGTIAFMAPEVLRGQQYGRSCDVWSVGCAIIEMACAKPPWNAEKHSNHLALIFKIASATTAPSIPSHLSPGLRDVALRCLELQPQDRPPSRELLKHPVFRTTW

[5] = molecular target: Serine/threonine-protein kinase 38-like (Homo sapiens, UniProt Q9Y2H1); experiment: Inhibition of NDR2 in human HeLa cells lysate at 50 uM pre incubated for 15 mins followed by ADP acyl phosphate probe addition and measured after 10 mins by LC-MS/MS analysis relative to control; conditions: time 25.0 min
[6] = molecular target: Serine/threonine-protein kinase B-raf (Homo sapiens, UniProt P15056); experiment: Inhibition of BRAF in human HeLa cells lysate pre incubated for 15 mins followed by ADP acyl phosphate probe addition and measured after 10 mins by LC-MS/MS analysis
Sequence of Serine/threonine-protein kinase B-raf (P15056 whole entry, the tested form may be a part): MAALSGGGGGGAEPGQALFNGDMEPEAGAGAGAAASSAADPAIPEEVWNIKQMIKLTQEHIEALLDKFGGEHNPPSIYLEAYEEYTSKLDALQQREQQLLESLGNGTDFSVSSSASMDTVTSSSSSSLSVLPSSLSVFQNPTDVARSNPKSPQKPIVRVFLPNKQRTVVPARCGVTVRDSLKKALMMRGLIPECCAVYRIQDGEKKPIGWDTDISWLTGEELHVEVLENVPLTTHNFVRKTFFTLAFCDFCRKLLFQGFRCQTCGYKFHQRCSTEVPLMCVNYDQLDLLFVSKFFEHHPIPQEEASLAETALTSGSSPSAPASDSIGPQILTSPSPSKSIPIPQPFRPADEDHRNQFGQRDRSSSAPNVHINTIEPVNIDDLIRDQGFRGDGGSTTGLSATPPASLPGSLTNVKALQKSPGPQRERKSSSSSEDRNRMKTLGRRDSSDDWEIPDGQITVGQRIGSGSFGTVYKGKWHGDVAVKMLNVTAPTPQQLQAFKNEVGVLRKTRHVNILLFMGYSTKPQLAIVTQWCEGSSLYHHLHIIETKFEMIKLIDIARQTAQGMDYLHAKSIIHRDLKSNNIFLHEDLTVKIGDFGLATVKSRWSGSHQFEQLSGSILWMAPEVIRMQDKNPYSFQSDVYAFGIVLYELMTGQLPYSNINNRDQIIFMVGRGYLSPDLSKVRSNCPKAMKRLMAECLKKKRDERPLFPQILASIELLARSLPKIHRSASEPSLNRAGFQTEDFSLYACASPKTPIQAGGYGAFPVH
In short: (§1)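 KiNativ-type profiling in HeLa lysate (5 mg/mL total protein). Lysate preincubated 15 min with inhibitor at 50, 10, 2, 0.8 or 0 μM, then ATP or ADP acylphosphate probe added (5 μM final) for 10 min. Reaction stopped with urea and analysed by targeted MS, using up to four fragment ions per kinase peptide-probe conjugate. % inhibition calculated against untreated lysate. Duplicate reactions.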

[7] = molecular target: Dual specificity mitogen-activated protein kinase kinase; MEK1/2 (Homo sapiens, UniProt P36507+Q02750); experiment: Inhibition of MAP2K1/MAP2K2in human HeLa cells lysate at 10 uM pre incubated for 15 mins followed by ADP acyl phosphate probe addition and measured after 10 mins by LC-MS/MS analysis relative to control; conditions: time 25.0 min
Sequence of Dual specificity mitogen-activated protein kinase kinase; MEK1/2 (P36507 whole entry, looked up): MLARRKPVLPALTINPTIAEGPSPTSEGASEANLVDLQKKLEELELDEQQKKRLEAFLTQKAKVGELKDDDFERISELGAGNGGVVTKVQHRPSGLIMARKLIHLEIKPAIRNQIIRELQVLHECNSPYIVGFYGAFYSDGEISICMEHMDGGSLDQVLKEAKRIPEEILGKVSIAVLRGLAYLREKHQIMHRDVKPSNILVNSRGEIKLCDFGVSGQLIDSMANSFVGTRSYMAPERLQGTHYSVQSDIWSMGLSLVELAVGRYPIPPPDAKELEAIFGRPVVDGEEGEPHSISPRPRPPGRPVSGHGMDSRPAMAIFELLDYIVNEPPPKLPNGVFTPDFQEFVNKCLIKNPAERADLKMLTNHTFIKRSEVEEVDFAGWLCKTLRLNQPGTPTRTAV
Sequence of Dual specificity mitogen-activated protein kinase kinase; MEK1/2 (Q02750 whole entry, looked up): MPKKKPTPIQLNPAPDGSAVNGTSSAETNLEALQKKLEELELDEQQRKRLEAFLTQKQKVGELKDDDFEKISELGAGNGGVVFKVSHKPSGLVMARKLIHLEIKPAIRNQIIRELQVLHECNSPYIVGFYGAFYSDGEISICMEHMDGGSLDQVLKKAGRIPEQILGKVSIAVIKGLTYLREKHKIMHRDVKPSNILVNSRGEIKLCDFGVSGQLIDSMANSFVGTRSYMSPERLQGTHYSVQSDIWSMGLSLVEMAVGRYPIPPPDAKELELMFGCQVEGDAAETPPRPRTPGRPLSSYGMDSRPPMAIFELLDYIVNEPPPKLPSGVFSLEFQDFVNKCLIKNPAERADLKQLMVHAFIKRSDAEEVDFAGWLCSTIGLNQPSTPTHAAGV

[8] = molecular target: Serine/threonine-protein kinase 38 (Homo sapiens, UniProt Q15208); experiment: Inhibition of NDR1 in human HeLa cells lysate pre incubated for 15 mins followed by ATP acyl phosphate probe addition and measured after 10 mins by LC-MS/MS analysis
[9] = molecular target: T1, Serine/threonine-protein kinase A-Raf (Homo sapiens) (UniProt P10398); experiment: Inhibition of ARAF in human HeLa cells lysate at 2 uM pre incubated for 15 mins followed by ATP acyl phosphate probe addition and measured after 10 mins by LC-MS/MS analysis relative to control; conditions: time 25.0 min; in short: as §1
T1 sequence (whole entry): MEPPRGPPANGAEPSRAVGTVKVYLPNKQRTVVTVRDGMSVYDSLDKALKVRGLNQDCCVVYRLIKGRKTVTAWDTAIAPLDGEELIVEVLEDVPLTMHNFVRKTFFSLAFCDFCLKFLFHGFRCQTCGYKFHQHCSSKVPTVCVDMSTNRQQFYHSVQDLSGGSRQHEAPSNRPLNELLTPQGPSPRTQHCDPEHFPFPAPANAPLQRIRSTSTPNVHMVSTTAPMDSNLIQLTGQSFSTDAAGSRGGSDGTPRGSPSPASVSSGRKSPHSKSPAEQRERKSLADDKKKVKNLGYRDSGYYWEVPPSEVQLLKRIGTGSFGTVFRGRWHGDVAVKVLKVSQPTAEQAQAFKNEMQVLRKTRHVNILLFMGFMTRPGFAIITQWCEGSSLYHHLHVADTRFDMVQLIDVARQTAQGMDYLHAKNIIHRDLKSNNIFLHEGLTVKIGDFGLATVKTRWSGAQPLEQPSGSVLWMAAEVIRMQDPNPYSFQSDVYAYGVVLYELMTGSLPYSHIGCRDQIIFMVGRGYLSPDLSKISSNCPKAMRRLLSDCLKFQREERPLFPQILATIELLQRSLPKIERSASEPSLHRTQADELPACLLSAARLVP

[10] = molecular target: T2, Serine/threonine-protein kinase Nek9 (Homo sapiens) (UniProt Q8TD19); experiment: Inhibition of NEK9 in human HeLa cells lysate at 50 uM pre incubated for 15 mins followed by ATP acyl phosphate probe addition and measured after 10 mins by LC-MS/MS analysis relative to control; conditions: time 25.0 min
T2 sequence (whole entry): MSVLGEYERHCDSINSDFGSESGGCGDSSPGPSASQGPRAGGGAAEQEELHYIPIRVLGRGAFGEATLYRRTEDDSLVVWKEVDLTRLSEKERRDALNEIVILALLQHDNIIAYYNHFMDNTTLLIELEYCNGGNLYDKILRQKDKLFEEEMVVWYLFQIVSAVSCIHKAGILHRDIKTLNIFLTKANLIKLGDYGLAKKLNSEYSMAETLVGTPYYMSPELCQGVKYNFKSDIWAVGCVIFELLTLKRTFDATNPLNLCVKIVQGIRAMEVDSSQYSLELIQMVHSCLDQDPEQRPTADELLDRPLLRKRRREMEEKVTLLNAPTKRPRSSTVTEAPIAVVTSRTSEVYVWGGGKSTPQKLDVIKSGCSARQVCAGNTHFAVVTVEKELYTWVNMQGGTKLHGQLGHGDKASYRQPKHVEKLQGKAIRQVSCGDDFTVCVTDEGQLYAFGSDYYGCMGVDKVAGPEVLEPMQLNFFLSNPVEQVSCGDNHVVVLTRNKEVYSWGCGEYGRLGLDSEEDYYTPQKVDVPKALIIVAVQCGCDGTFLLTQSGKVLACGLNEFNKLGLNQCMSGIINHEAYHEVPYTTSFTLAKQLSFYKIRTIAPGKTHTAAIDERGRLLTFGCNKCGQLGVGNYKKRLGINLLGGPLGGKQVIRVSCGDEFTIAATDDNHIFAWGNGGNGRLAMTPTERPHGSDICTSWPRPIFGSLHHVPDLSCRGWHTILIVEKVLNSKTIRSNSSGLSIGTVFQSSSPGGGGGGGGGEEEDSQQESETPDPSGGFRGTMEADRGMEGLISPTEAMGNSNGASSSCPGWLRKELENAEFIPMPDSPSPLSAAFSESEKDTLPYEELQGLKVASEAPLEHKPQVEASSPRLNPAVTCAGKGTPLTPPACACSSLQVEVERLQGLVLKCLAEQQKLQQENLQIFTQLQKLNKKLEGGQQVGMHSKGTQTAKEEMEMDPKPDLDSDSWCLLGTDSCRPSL

Work on `CCOc1cc(N2CCC(O)CC2)ccc1Nc1ncc2c(n1)N(C)c1ccccc1C(=O)N2C` yielded an IC50 [1] of 49 µM, an inhibition [2] of -0.3% and an IC50 [3] of over 50 µM. The inhibition [4] was 11.5%, the inhibition [5] was 6.8% and the IC50 [6] was over 50 µM. The inhibition [7] was -2.3%, the IC50 [8] was over 50 µM and the inhibition [9] was 3.3%. For the same molecule, the inhibition [10] was -1.6%.
